We go through 40 compounds from ChEMBL document CHEMBL4513216, “Probing the Open Global Health Chemical Diversity Library for Multistage-Active Starting Points for Next-Generation Antimalarials” (ACS Infect Dis, 2020).

Molecules are shown by their SMILES.

The data set is described as follows: Toxicity liver stage against HepG2, at 10uM. In kind it is cell-based. Further details: test concentration 10 uM, cell line HepG2-A16-CD81EGFP. Particulars: human, HepG2-A16-CD81EGFP cells; read-out: INHIBITION
A digest of the protocol: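 Uninfected HepG2-A16-CD81EGFP cells, 3 × 10^3 per well, 1536-well, plated on prespotted compound at 10 μM final, parasite-free screening media added to match infected plates; puromycin 10 μM positive, DMSO 0.5% negative; run in parallel with 48 h PbLuc assay at 37 °C, 5% CO2; viability by CellTiter-Glo luminescence, normalized to controls.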
For the compound `Cc1noc(O)c1Cc1ccc2ccccc2c1`, the cytotoxicity at 10 µM is -8.94%.

As to `COc1ccc(C(=O)Nc2cccc(C(N)=O)c2)c(OC)n1`, the cytotoxicity at 10 µM is -9.2%.

As to `O=C(NCC1(CO)CC1)c1ccccc1Br`, the cytotoxicity at 10 µM is -0.734%.

Consider `O=C(NCC1CC1)c1cc2c(s1)CCN2C(=O)c1cccnc1`, for which the cytotoxicity at 10 µM was 8.07%.

In the case of `O=C(c1ccnnc1)N1CCC2(CCN(c3ccsc3)C2=O)C1` (stereo not given), the cytotoxicity at 10 µM is -139%.

`Cn1nc(C#N)c2c1CN(C(=O)c1ccnnc1)CCC2`: the cytotoxicity at 10 µM was -147%.

Regarding `Cc1nnsc1C(=O)NCCNS(=O)(=O)c1cccs1`, the cytotoxicity at 10 µM came to 4.29%.

As to `Cc1ccc(S(=O)(=O)Cc2nnc(C)n2C)cc1`, the cytotoxicity at 10 µM is -2.92%.

As to `CCc1ccsc1C(=O)NC(Cc1ccccc1)C(N)=O` (stereo not given), the cytotoxicity at 10 µM amounted to 9.01%.

Regarding `Cc1cnn(C2CN(CCOc3ccc(C#N)cc3)C2)c1`, the cytotoxicity at 10 µM was found to be 1.77%.

Regarding `Nc1cc(CCCNC(=O)NC2CCCC2)nn1-c1ccccc1`, the cytotoxicity at 10 µM is -18.9%.

Turning to `CNC(=O)C(NC(=O)c1ccn(C)c(=O)c1)c1ccccc1` (stereo not given), the cytotoxicity at 10 µM is 4.73%.

`CCC(NC(=O)c1cccc2cc[nH]c12)C(=O)N1CCOCC1` (stereo not given): the cytotoxicity at 10 µM was -13%.

Turning to `CC(C)c1cccc(-n2cc(O)c(C(=O)NCCC(=O)N(C)C)n2)c1`, the cytotoxicity at 10 µM is -2.53%.

As for `Cn1ccnc(Sc2ccc(O)cc2)c1=O`, the cytotoxicity at 10 µM worked out at 6.64%.

In the case of `CCn1cc(NC(=O)NC2CCCc3c2cnn3CCO)cn1` (stereo not given), the cytotoxicity at 10 µM amounted to 5.04%.

With `Cc1nnc(C(C)NCC2(c3c(F)cccc3F)CCCC2)o1` (stereo not given), the cytotoxicity at 10 µM came to 0.511%.

`O=C1NCCCCC1Sc1nnc(-c2cccnc2)n1C1CC1` (stereo not given): the cytotoxicity at 10 µM was -3.86%.

Regarding `NCc1n[nH]c(=O)n1-c1ccccc1Oc1ccccc1`, the cytotoxicity at 10 µM is -5.04%.

With `O=C1CCC2(CCCN(C(=O)c3ccc[nH]3)C2)CN1CCc1c[nH]cn1` (stereo not given), the cytotoxicity at 10 µM was 0.0773%.

For `CCN1CC2(CCN(CC3CCCO3)CC2)OC1=O` (stereo not given), the cytotoxicity at 10 µM was -4.78%.

On to `Cc1cc(N2CCOC(CN)C2)nc(-c2ccccc2)n1` (stereo not given), for which the cytotoxicity at 10 µM is -3.26%.

In the case of `CCN(CC1CCCN(CCc2cccc(OC)c2)C1)C(=O)CCSC` (stereo not given), the cytotoxicity at 10 µM is 10.5%.

Turning to `Cc1cc(=O)[nH]c(SC(C)C(=O)N2CCC(NS(C)(=O)=O)CC2)n1` (stereo not given), the cytotoxicity at 10 µM is -10.4%.

In the case of `CC(=O)NCc1ccc(C(=O)N2CCCC2c2cnn(C)c2)s1` (stereo not given), the cytotoxicity at 10 µM was -13.6%.

As for `N#Cc1ccsc1NC(=O)CCN1CCn2c(nnc2C2CC2)C1`, the cytotoxicity at 10 µM is -5.65%.

With `CCc1noc(C(C)N2CCN(C(=O)CN3CCOCC3)CC2)n1` (stereo not given), the cytotoxicity at 10 µM is -9.17%.

Take `Cc1nnc(CN(C)C2CCN(Cc3nc4ccccc4n3C)C2)o1` (stereo not given): the cytotoxicity at 10 µM is -10.1%.

For `Cc1cc(NC(=O)CN2CCCC2c2noc(C)n2)n(C)n1` (stereo not given), the cytotoxicity at 10 µM is -2.3%.

As to `NC(=O)C1CCCN(c2ccc(CNC(=O)c3cc[nH]n3)cc2)C1` (stereo not given), the cytotoxicity at 10 µM is -3.9%.

With `COc1ccc(C)cc1C(C)NC(=O)Cn1ccc(=O)n(C)c1=O` (stereo not given), the cytotoxicity at 10 µM was -1.59%.

Consider `CS(=O)(=O)NC1CCCN(C(=O)NCc2ccoc2)C1` (stereo not given), for which the cytotoxicity at 10 µM is -14.9%.

`CC(C)n1nc2c(cc1=O)CN(Cc1nnc(C3CC3)o1)CC2`: the cytotoxicity at 10 µM is -18.8%.

`NC(=O)c1ccc(OCC(=O)N2CCCC(n3cccn3)C2)cc1` (stereo not given): the cytotoxicity at 10 µM worked out at 1.3%.

For `c1cncc(N2CCCC3(CCN(CCN4CCCC4)CC3)C2)c1`, the cytotoxicity at 10 µM was -2.95%.

Consider `COCc1cncc2c1CCN(Cc1cnn(C)c1)C2`, for which the cytotoxicity at 10 µM was -0.287%.

Take `COCC1CC2(CCN(C(=O)c3cncc(C)c3)CC2)CO1` (stereo not given): the cytotoxicity at 10 µM is -155%.

For `Cc1cccc(CN2C[C@@H]3COC[C@H](NS(C)(=O)=O)[C@@H]3C2)n1`, the cytotoxicity at 10 µM is -2.6%.

Consider `Cc1cccc(N2CCc3ncc(CNc4ccccn4)n3CC2)n1`, for which the cytotoxicity at 10 µM amounted to 2.19%.

In the case of `Cc1ccc(C(=O)N2CCO[C@H]3[C@H](OCCN(C)C)CC[C@@H]32)o1`, the cytotoxicity at 10 µM is -145%.
